Source: ChEMBL document CHEMBL4680114, “Optimization of Potent and Selective Ataxia Telangiectasia-Mutated Inhibitors Suitable for a Proof-of-Concept Study in Huntington's Disease Models” (J Med Chem, 2019)
≈ marks a conversion by molar mass, not a printed value.

Assays:
[1] = Kinetic solubility in pH 7.4 PBS buffer by LC-UV assay; format: physicochemical; conditions: read-out: Kinetic_solubility
Outline: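 Compound from a 10 mM DMSO stock diluted to a nominal 200 µM in 0.1 M potassium phosphate/0.8% NaCl pH 7.4 (2% DMSO final), n=2. Shaken 2 h at room temperature, then filtered. Filtrate quantified by LC-UV against 200 µM and 10 µM DMSO standards, with MS peak confirmation.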

[2] = AUC/dose in C57BL/6J mouse plasma at 3 mg/kg, iv administered as single dose by LC-MS/MS analysis; format: ADME, organism-based; conditions: in vivo
Outline: (§1)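 Male C57BL/6 mice, single intravenous dose as solution in 10:50:40 DMSO:PEG400:H2O (5 mL/kg). Plasma by cardiac puncture and brain collected at set times, n=3 per time point. LC-MS/MS quantitation with diclofenac IS. Composite non-compartmental parameters from mean concentrations; C0 back-extrapolated from first two points; kel from at least last three concentrations; AUC dose-normalized.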

[3] = AUC/dose in C57BL/6J mouse brain at 3 mg/kg, iv administered as single dose by LC-MS/MS analysis; format: ADME, organism-based; conditions: in vivo; outline: as §1
[4] = Volume of distribution at steady state in C57BL/6J mouse at 3 mg/kg, iv administered as single dose by LC-MS/MS analysis; format: ADME, organism-based; conditions: in vivo, read-out: Vdss
Outline: (§2)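 Male mice given a single iv dose of 3 mg/kg in 10:50:40 DMSO:PEG400:H2O (5 mL/kg). Plasma (cardiac puncture) and brain collected, n=3 per time point, and measured by LC-MS/MS. Non-compartmental parameters from mean concentrations, with C0 back-extrapolated; AUC by linear trapezoidal method, dose-normalised.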

[5] = Ratio of AUC/dose in brain to plasma of C57BL/6J mouse at 3 mg/kg, iv administered as single dose by LC-MS/MS analysis; format: ADME, organism-based; conditions: brain and plasma, read-out: BPR; outline: as §2
[6] = Unbound brain-to-plasma concentration ratio in C57BL/6J mouse at 3 mg/kg, iv administered as single dose by LC-MS/MS analysis; format: ADME, organism-based; conditions: brain and plasma, read-out: K(p,uu,brain)
[7] = AUC/dose in C57BL/6J mouse plasma at 10 mg/kg, po by LC-MS/MS analysis; format: ADME, organism-based; conditions: in vivo
Outline: (§3)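 Male C57BL/6 mice, single oral dose as fine suspension in 10% or 20% hydroxypropyl-beta-cyclodextrin in water (10 mL/kg). Terminal cardiac-puncture plasma and saline-rinsed brain, n=3 per time point; brain homogenized in acetonitrile:water 3:1. LC-MS/MS with diclofenac IS; LLOQ 6 nM plasma, 21 nM brain. Composite non-compartmental analysis of mean concentrations; AUC normalized to actual dose.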

[8] = Oral bioavailability in C57BL/6J mouse plasma at 10 mg/kg by LC-MS/MS analysis; format: ADME, organism-based
Outline: (§4)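 Male mice given a single oral dose of 10, 30 or 100 mg/kg as a fine suspension in 10% or 20% hydroxypropyl-β-cyclodextrin (10 mL/kg). Plasma and brain collected (n=3/time point) and measured by LC-MS/MS. Non-compartmental analysis on mean concentrations; AUC dose-normalised. %F = normalised po AUCinf / normalised iv AUCinf.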

[9] = Cmax/dose in C57BL/6J mouse plasma at 10 mg/kg, po by LC-MS/MS analysis; format: ADME, organism-based; conditions: in vivo; outline: as §3
[10] = Tmax in C57BL/6J mouse plasma at 10 mg/kg, po by LC-MS/MS analysis; format: ADME, organism-based; outline: as §4
[11] = AUC/dose in C57BL/6J mouse plasma at 30 mg/kg, po by LC-MS/MS analysis; format: ADME, organism-based; conditions: in vivo; outline: as §3
[12] = Oral bioavailability in C57BL/6J mouse plasma at 30 mg/kg by LC-MS/MS analysis; format: ADME, organism-based; outline: as §4
[13] = Cmax/dose in C57BL/6J mouse plasma at 30 mg/kg, po by LC-MS/MS analysis; format: ADME, organism-based; conditions: in vivo; outline: as §3
[14] = Tmax in C57BL/6J mouse plasma at 30 mg/kg, po by LC-MS/MS analysis; format: ADME, organism-based; outline: as §4
[15] = AUC/dose in C57BL/6J mouse plasma at 100 mg/kg, po by LC-MS/MS analysis; format: ADME, organism-based; conditions: in vivo; outline: as §3
[16] = Oral bioavailability in C57BL/6J mouse plasma at 100 mg/kg by LC-MS/MS analysis; format: ADME, organism-based; outline: as §4
[17] = Cmax/dose in C57BL/6J mouse plasma at 100 mg/kg, po by LC-MS/MS analysis; format: ADME, organism-based; conditions: in vivo; outline: as §3
[18] = Tmax in C57BL/6J mouse plasma at 100 mg/kg, po by LC-MS/MS analysis; format: ADME, organism-based; outline: as §4
[19] = AUC/dose in C57BL/6J mouse brain at 10 mg/kg, po by LC-MS/MS analysis; format: ADME, organism-based; conditions: in vivo; outline: as §3
[20] = Cmax/dose in C57BL/6J mouse brain at 10 mg/kg, po by LC-MS/MS analysis; format: ADME, organism-based; conditions: in vivo; outline: as §3
[21] = Tmax in C57BL/6J mouse brain at 10 mg/kg, po by LC-MS/MS analysis; format: ADME, organism-based; outline: as §4
[22] = Ratio of AUC/dose in brain to plasma of C57BL/6J mouse at 10 mg/kg, po administered as single dose by LC-MS/MS analysis; format: ADME, organism-based; conditions: brain and plasma, read-out: BPR; outline: as §4
[23] = Unbound brain-to-plasma concentration ratio in C57BL/6J mouse at 10 mg/kg, po administered as single dose by LC-MS/MS analysis; format: ADME, organism-based; conditions: brain and plasma, read-out: K(p,uu,brain)
[24] = AUC/dose in C57BL/6J mouse brain at 30 mg/kg, po by LC-MS/MS analysis; format: ADME, organism-based; conditions: in vivo; outline: as §3
[25] = Cmax/dose in C57BL/6J mouse brain at 30 mg/kg, po by LC-MS/MS analysis; format: ADME, organism-based; conditions: in vivo; outline: as §3
[26] = Tmax in C57BL/6J mouse brain at 30 mg/kg, po by LC-MS/MS analysis; format: ADME, organism-based; outline: as §4
[27] = Ratio of AUC/dose in brain to plasma of C57BL/6J mouse at 30 mg/kg, po administered as single dose by LC-MS/MS analysis; format: ADME, organism-based; conditions: brain and plasma, read-out: BPR; outline: as §4
[28] = Unbound brain-to-plasma concentration ratio in C57BL/6J mouse at 30 mg/kg, po administered as single dose by LC-MS/MS analysis; format: ADME, organism-based; conditions: brain and plasma, read-out: K(p,uu,brain)
[29] = AUC/dose in C57BL/6J mouse brain at 100 mg/kg, po by LC-MS/MS analysis; format: ADME, organism-based; conditions: in vivo; outline: as §3
[30] = Cmax/dose in C57BL/6J mouse brain at 100 mg/kg, po by LC-MS/MS analysis; format: ADME, organism-based; conditions: in vivo; outline: as §3
[31] = Tmax in C57BL/6J mouse brain at 100 mg/kg, po by LC-MS/MS analysis; format: ADME, organism-based; outline: as §4
[32] = Ratio of AUC/dose in brain to plasma of C57BL/6J mouse at 100 mg/kg, po administered as single dose by LC-MS/MS analysis; format: ADME, organism-based; conditions: brain and plasma, read-out: BPR; outline: as §4
[33] = Unbound brain-to-plasma concentration ratio in C57BL/6J mouse at 100 mg/kg, po administered as single dose by LC-MS/MS analysis; format: ADME, organism-based; conditions: brain and plasma, read-out: K(p,uu,brain)

COc1ccc2c(c1)Cc1cccc(-c3cc(=O)cc(N4CCOCC4)o3)c1S2
solubility kinetic [1]: 11 µg/mL (≈ 27 µM)
AUC/dose [2]: 2700 nM·kg·h/mg
AUC/dose [3]: 3500 nM·kg·h/mg
Vd [4]: 1.6 L/kg
Kp [5]: 1.3
Kp uu [6]: 0.44
AUC/dose [7]: 2400 nM·kg·h/mg
bioavailability [8]: 89%
Cmax/dose [9]: 850 nM·kg/mg
Tmax [10]: 60 min
AUC/dose [11]: 3000 nM·kg·h/mg
bioavailability [12]: 111%
Cmax/dose [13]: 890 nM·kg/mg
Tmax [14]: 15 min
AUC/dose [15]: 1800 nM·kg·h/mg
bioavailability [16]: 67%
Cmax/dose [17]: 450 nM·kg/mg
Tmax [18]: 15 min
AUC/dose [19]: 3200 nM·kg·h/mg
Cmax/dose [20]: 950 nM·kg/mg
Tmax [21]: 60 min
Kp [22]: 1.3
Kp uu [23]: 0.45
AUC/dose [24]: 3300 nM·kg·h/mg
Cmax/dose [25]: 880 nM·kg/mg
Tmax [26]: 30 min
Kp [27]: 1.1
Kp uu [28]: 0.37
AUC/dose [29]: 2600 nM·kg·h/mg
Cmax/dose [30]: 850 nM·kg/mg
Tmax [31]: 60 min
Kp [32]: 1.4
Kp uu [33]: 0.49
